Reference: paper PMC5741288 (Pain Reports, 2016)

Experiment: Treatment-emergent adverse events, tolerability
Assay type: in vivo, healthy men
Method in brief: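 Healthy men received single oral tablet doses (part 1: 1–225 mg; part 2: 10, 50 mg) or placebo under double-blind randomisation. Treatment-emergent adverse events were recorded along with clinical laboratory tests, ECG, oral temperature, vital signs and physical examinations, through follow-up.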

Compound: CC(C)(O)c1ccccc1-c1ccc2[nH]c(/C=C/c3ccc(C(F)(F)F)cc3)nc2c1 [JNJ-39439335, trans-2-(2-{2-[2-(4-Trifluoromethyl-phenyl)-vinyl]-1H-benzimidazol-5-yl}-phenyl)-propan-2-ol]
- Doses at which thermohypoesthesia occurred (in vivo): ≥ 10 mg
- Participants with minor or first-degree burns on the hand or the mouth (of 79 participants receiving JNJ-39439335): 7 participants
- TEAE Agusia (part 1, 1 mg (N = 6)): 0 n (%)
- TEAE Back pain (part 1, 1 mg (N = 6)): 0 n (%)
- TEAE Burning sensation (part 1, 1 mg (N = 6)): 0 n (%)
- TEAE Chills (part 1, 1 mg (N = 6)): 0 n (%)
- TEAE Dizziness (part 1, 1 mg (N = 6)): 0 n (%)
- TEAE Dizziness postural (part 1, 1 mg (N = 6)): 1 (17) n (%)
- TEAE Dysgeusia (part 1, 1 mg (N = 6)): 0 n (%)
- TEAE Fatigue (part 1, 1 mg (N = 6)): 1 (17) n (%)
- TEAE Feeling cold (part 1, 1 mg (N = 6)): 0 n (%)
- TEAE Feeling hot (part 1, 1 mg (N = 6)): 0 n (%)
- TEAE Headache (part 1, 1 mg (N = 6)): 0 n (%)
- TEAE Hematoma (part 1, 1 mg (N = 6)): 0 n (%)
- TEAE Hyperhidrosis (part 1, 1 mg (N = 6)): 0 n (%)
- TEAE Hypoesthesia (part 1, 1 mg (N = 6)): 0 n (%)
- TEAE Hypogeusia (part 1, 1 mg (N = 6)): 0 n (%)
- TEAE Nausea (part 1, 1 mg (N = 6)): 0 n (%)
- TEAE Paresthesia (part 1, 1 mg (N = 6)): 0 n (%)
- TEAE Pruritus (part 1, 1 mg (N = 6)): 0 n (%)
- TEAE Pyrexia (part 1, 1 mg (N = 6)): 0 n (%)
- TEAE Rhinitis (part 1, 1 mg (N = 6)): 0 n (%)
- TEAE Thermal burn (part 1, 1 mg (N = 6)): 0 n (%)
- TEAE Thermohypoesthesia (part 1, 1 mg (N = 6)): 0 n (%)
- Total no. participants with AEs (part 1, 1 mg (N = 6)): 2 (33) n (%)
- TEAE Agusia (part 1, 2 mg (N = 6)): 0 n (%)
- TEAE Back pain (part 1, 2 mg (N = 6)): 0 n (%)
- TEAE Burning sensation (part 1, 2 mg (N = 6)): 0 n (%)
- TEAE Chills (part 1, 2 mg (N = 6)): 0 n (%)
- TEAE Dizziness (part 1, 2 mg (N = 6)): 0 n (%)
- TEAE Dizziness postural (part 1, 2 mg (N = 6)): 0 n (%)
- TEAE Dysgeusia (part 1, 2 mg (N = 6)): 0 n (%)
- TEAE Fatigue (part 1, 2 mg (N = 6)): 0 n (%)
- TEAE Feeling cold (part 1, 2 mg (N = 6)): 0 n (%)
- TEAE Feeling hot (part 1, 2 mg (N = 6)): 0 n (%)
- TEAE Headache (part 1, 2 mg (N = 6)): 1 (17) n (%)
- TEAE Hematoma (part 1, 2 mg (N = 6)): 1 (17) n (%)
- TEAE Hyperhidrosis (part 1, 2 mg (N = 6)): 0 n (%)
- TEAE Hypoesthesia (part 1, 2 mg (N = 6)): 1 (17) n (%)
- TEAE Hypogeusia (part 1, 2 mg (N = 6)): 0 n (%)
- TEAE Nausea (part 1, 2 mg (N = 6)): 0 n (%)
- TEAE Paresthesia (part 1, 2 mg (N = 6)): 0 n (%)
- TEAE Pruritus (part 1, 2 mg (N = 6)): 0 n (%)
- TEAE Pyrexia (part 1, 2 mg (N = 6)): 0 n (%)
- TEAE Rhinitis (part 1, 2 mg (N = 6)): 0 n (%)
- TEAE Thermal burn (part 1, 2 mg (N = 6)): 0 n (%)
- TEAE Thermohypoesthesia (part 1, 2 mg (N = 6)): 0 n (%)
- Total no. participants with AEs (part 1, 2 mg (N = 6)): 3 (50) n (%)
- TEAE Agusia (part 1, 5 mg (N = 6)): 0 n (%)
- TEAE Back pain (part 1, 5 mg (N = 6)): 0 n (%)
- TEAE Burning sensation (part 1, 5 mg (N = 6)): 0 n (%)
- TEAE Chills (part 1, 5 mg (N = 6)): 0 n (%)
- TEAE Dizziness (part 1, 5 mg (N = 6)): 0 n (%)
- TEAE Dizziness postural (part 1, 5 mg (N = 6)): 0 n (%)
- TEAE Dysgeusia (part 1, 5 mg (N = 6)): 0 n (%)
- TEAE Fatigue (part 1, 5 mg (N = 6)): 0 n (%)
- TEAE Feeling cold (part 1, 5 mg (N = 6)): 1 (17) n (%)
- TEAE Feeling hot (part 1, 5 mg (N = 6)): 1 (17) n (%)
- TEAE Headache (part 1, 5 mg (N = 6)): 0 n (%)
- TEAE Hematoma (part 1, 5 mg (N = 6)): 0 n (%)
- TEAE Hyperhidrosis (part 1, 5 mg (N = 6)): 0 n (%)
- TEAE Hypoesthesia (part 1, 5 mg (N = 6)): 0 n (%)
- TEAE Hypogeusia (part 1, 5 mg (N = 6)): 0 n (%)
- TEAE Nausea (part 1, 5 mg (N = 6)): 0 n (%)
- TEAE Paresthesia (part 1, 5 mg (N = 6)): 0 n (%)
- TEAE Pruritus (part 1, 5 mg (N = 6)): 0 n (%)
- TEAE Pyrexia (part 1, 5 mg (N = 6)): 4 (67) n (%)
- TEAE Rhinitis (part 1, 5 mg (N = 6)): 0 n (%)
- TEAE Thermal burn (part 1, 5 mg (N = 6)): 0 n (%)
- TEAE Thermohypoesthesia (part 1, 5 mg (N = 6)): 0 n (%)
- Total no. participants with AEs (part 1, 5 mg (N = 6)): 4 (67) n (%)
- TEAE Agusia (part 1, 10 mg (N = 6)): 0 n (%)
- TEAE Back pain (part 1, 10 mg (N = 6)): 0 n (%)
- TEAE Burning sensation (part 1, 10 mg (N = 6)): 0 n (%)
- TEAE Chills (part 1, 10 mg (N = 6)): 0 n (%)
- TEAE Dizziness (part 1, 10 mg (N = 6)): 1 (17) n (%)
- TEAE Dizziness postural (part 1, 10 mg (N = 6)): 2 (33) n (%)
- TEAE Dysgeusia (part 1, 10 mg (N = 6)): 0 n (%)
- TEAE Fatigue (part 1, 10 mg (N = 6)): 0 n (%)
- TEAE Feeling cold (part 1, 10 mg (N = 6)): 0 n (%)
- TEAE Feeling hot (part 1, 10 mg (N = 6)): 0 n (%)
- TEAE Headache (part 1, 10 mg (N = 6)): 1 (17) n (%)
- TEAE Hematoma (part 1, 10 mg (N = 6)): 0 n (%)
- TEAE Hyperhidrosis (part 1, 10 mg (N = 6)): 1 (17) n (%)
- TEAE Hypoesthesia (part 1, 10 mg (N = 6)): 0 n (%)
- TEAE Hypogeusia (part 1, 10 mg (N = 6)): 0 n (%)
- TEAE Nausea (part 1, 10 mg (N = 6)): 1 (17) n (%)
- TEAE Orthostatic hypotension (part 1, 10 mg (N = 6)): 2 (33) n (%)
- TEAE Paresthesia (part 1, 10 mg (N = 6)): 1 (17) n (%)
- TEAE Pruritus (part 1, 10 mg (N = 6)): 1 (17) n (%)
- TEAE Pyrexia (part 1, 10 mg (N = 6)): 5 (83) n (%)
- TEAE Rhinitis (part 1, 10 mg (N = 6)): 2 (33) n (%)
- TEAE Thermal burn (part 1, 10 mg (N = 6)): 0 n (%)
- TEAE Thermohypoesthesia (part 1, 10 mg (N = 6)): 3 (50) n (%)
- Total no. participants with AEs (part 1, 10 mg (N = 6)): 6 (100) n (%)
- TEAE Agusia (part 1, 15 mg (N = 6)): 0 n (%)
- TEAE Back pain (part 1, 15 mg (N = 6)): 0 n (%)
- TEAE Burning sensation (part 1, 15 mg (N = 6)): 0 n (%)
- TEAE Chills (part 1, 15 mg (N = 6)): 0 n (%)
- TEAE Dizziness (part 1, 15 mg (N = 6)): 1 (17) n (%)
- TEAE Dizziness postural (part 1, 15 mg (N = 6)): 1 (17) n (%)
- TEAE Dysgeusia (part 1, 15 mg (N = 6)): 1 (17) n (%)
- TEAE Fatigue (part 1, 15 mg (N = 6)): 0 n (%)
- TEAE Feeling cold (part 1, 15 mg (N = 6)): 4 (67) n (%)
- TEAE Feeling hot (part 1, 15 mg (N = 6)): 5 (83) n (%)
- TEAE Headache (part 1, 15 mg (N = 6)): 0 n (%)
- TEAE Hematoma (part 1, 15 mg (N = 6)): 0 n (%)
- TEAE Hyperhidrosis (part 1, 15 mg (N = 6)): 3 (50) n (%)
- TEAE Hypoesthesia (part 1, 15 mg (N = 6)): 0 n (%)
- TEAE Hypogeusia (part 1, 15 mg (N = 6)): 2 (33) n (%)
- TEAE Nausea (part 1, 15 mg (N = 6)): 0 n (%)
- TEAE Paresthesia (part 1, 15 mg (N = 6)): 2 (33) n (%)
- TEAE Pruritus (part 1, 15 mg (N = 6)): 1 (17) n (%)
- TEAE Pyrexia (part 1, 15 mg (N = 6)): 4 (67) n (%)
- TEAE Rhinitis (part 1, 15 mg (N = 6)): 0 n (%)
- TEAE Thermal burn (part 1, 15 mg (N = 6)): 0 n (%)
- TEAE Thermohypoesthesia (part 1, 15 mg (N = 6)): 5 (83) n (%)
- Total no. participants with AEs (part 1, 15 mg (N = 6)): 6 (100) n (%)
- TEAE Agusia (part 1, 15 mg R (N = 6)): 0 n (%)
- TEAE Back pain (part 1, 15 mg R (N = 6)): 0 n (%)
- TEAE Burning sensation (part 1, 15 mg R (N = 6)): 0 n (%)
- TEAE Chills (part 1, 15 mg R (N = 6)): 0 n (%)
- TEAE Dizziness (part 1, 15 mg R (N = 6)): 0 n (%)
- TEAE Dizziness postural (part 1, 15 mg R (N = 6)): 0 n (%)
- TEAE Dysgeusia (part 1, 15 mg R (N = 6)): 0 n (%)
- TEAE Fatigue (part 1, 15 mg R (N = 6)): 0 n (%)
- TEAE Feeling cold (part 1, 15 mg R (N = 6)): 3 (50) n (%)
- TEAE Feeling hot (part 1, 15 mg R (N = 6)): 3 (50) n (%)
- TEAE Headache (part 1, 15 mg R (N = 6)): 0 n (%)
- TEAE Hematoma (part 1, 15 mg R (N = 6)): 0 n (%)
- TEAE Hyperhidrosis (part 1, 15 mg R (N = 6)): 0 n (%)
- TEAE Hypoesthesia (part 1, 15 mg R (N = 6)): 1 (17) n (%)
- TEAE Hypogeusia (part 1, 15 mg R (N = 6)): 0 n (%)
- TEAE Nausea (part 1, 15 mg R (N = 6)): 0 n (%)
- TEAE Paresthesia (part 1, 15 mg R (N = 6)): 2 (33) n (%)
- TEAE Pruritus (part 1, 15 mg R (N = 6)): 0 n (%)
- TEAE Pyrexia (part 1, 15 mg R (N = 6)): 2 (33) n (%)
- TEAE Rhinitis (part 1, 15 mg R (N = 6)): 0 n (%)
- TEAE Thermal burn (part 1, 15 mg R (N = 6)): 0 n (%)
- TEAE Thermohypoesthesia (part 1, 15 mg R (N = 6)): 2 (33) n (%)
- Total no. participants with AEs (part 1, 15 mg R (N = 6)): 6 (100) n (%)
- TEAE Agusia (part 1, 30 mg (N = 5)): 0 n (%)
- TEAE Back pain (part 1, 30 mg (N = 5)): 2 (40) n (%)
